Structures can show the parent of a compound that is named as a salt.

The source of these data is ChEMBL document CHEMBL1152630, “Synthesis and evaluation of benzo[b]thiophene derivatives as inhibitors of alkaline phosphatases” (Bioorg Med Chem, 2009).

Assay [1] addresses Intestinal-type alkaline phosphatase (Bos taurus) (UniProt P19111). The assay is described as follows: Inhibition of bovine intestinal alkaline phosphatase assessed as residual enzyme activity at 0.1 mM in presence of 1% DMSO at pH 10.4 at 37 degC relative to untreated control. The essentials: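 Screening in 25 mM piperazine, 25 mM glycylglycine, 5 mM MgCl2, 5 µM ZnCl2, pH 10.4, 37 °C. BIAP (0.1–0.3 µg/mL) preincubated 10 min with 0.1 mM compound (final DMSO 1% v/v), no substrate. Reaction started with 0.05 mM pNPP; read at 420 nm (ε 18.6 cm⁻¹ mM⁻¹). Activity given relative to inhibitor-free control; sample-to-sample error 5%.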

Assay [2] is filed under the species Sus scrofa. Briefly: Inhibition of porcine kidney tissue non-specific alkaline phosphatase assessed as residual enzyme activity at 0.4 mM in presence of 4% DMSO at pH 10.4 at 37 degC relative to untreated control.
Assay [3] is described as follows: Inhibition of porcine kidney tissue non-specific alkaline phosphatase at pH 7.8 at 37 degC. Also on record: species or system Sus scrofa.
For assay [4], the species on record is Sus scrofa. Briefly: Inhibition of porcine kidney tissue non-specific alkaline phosphatase assessed as residual enzyme activity at 0.4 mM in presence of 1% DMSO at pH 10.4 at 37 degC relative to untreated control.

Sequence of Intestinal-type alkaline phosphatase (Bos taurus) (P19111 20-506 limits assumed): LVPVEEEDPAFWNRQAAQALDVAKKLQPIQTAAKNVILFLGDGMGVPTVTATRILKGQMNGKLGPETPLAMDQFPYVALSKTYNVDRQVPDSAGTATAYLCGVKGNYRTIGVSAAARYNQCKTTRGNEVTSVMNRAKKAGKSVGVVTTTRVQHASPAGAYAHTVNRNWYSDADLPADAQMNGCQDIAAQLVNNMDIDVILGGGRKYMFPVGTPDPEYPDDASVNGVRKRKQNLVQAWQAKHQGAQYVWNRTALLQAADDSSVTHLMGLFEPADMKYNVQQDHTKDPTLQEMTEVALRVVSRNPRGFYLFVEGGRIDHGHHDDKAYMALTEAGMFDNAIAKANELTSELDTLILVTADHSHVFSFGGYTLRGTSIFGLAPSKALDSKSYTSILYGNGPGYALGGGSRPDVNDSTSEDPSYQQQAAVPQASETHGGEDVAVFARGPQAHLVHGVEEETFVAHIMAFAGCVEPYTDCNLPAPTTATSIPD

As a reminder, the Ki is a dissociation constant, usually derived from enzyme kinetics or from competition with a known ligand. `c1ccc2c(C3CN4CCSC4=N3)csc2c1` (stereo unspecified): the Activity in assay [1] came to 100%; in assay [2] it was 19%. The molecule also displayed a Ki in assay [3] of 135 µM.
Consider `FC(F)c1c(-c2cccnc2)sc2ccccc12`, for which the Activity in assay [1] was determined as 103%; in assay [4] it was 79%.
Turning to `C1=CN2CC(c3csc4ccccc34)N=C2S1` (stereo unspecified), the results for the Activity in assay [1] and in assay [2] were 99% and 11%, respectively. Moreover, the Ki in assay [3] stood at 85 µM.
`c1ccc([C@H]2CN3CCSC3=N2)cc1` [LEVAMISOLE HYDROCHLORIDE]: the figures for the Activity in assay [1] and in assay [2] were 99% and 10%, respectively. In assay [3], the affinity corresponds to a Ki of 93 µM.
Take `COc1ccc(-c2sc3ccccc3c2C(=O)c2cc(OC)c(O)c(OC)c2)c([N+](=O)[O-])c1`: the Activity in assay [1] is 125%; in assay [2], 95%.
The like results for `FC(F)c1c(-c2ccccc2)sc2ccccc12` were, in that order, 94% and 90%.
The like results for `COc1ccccc1C(=O)c1c(-c2ccccc2[N+](=O)[O-])sc2ccccc12` were, in that order, 92% and 98%.
For `Cc1ccc(-c2cc3ccccc3s2)c([N+](=O)[O-])c1` the same measures were 127% and 97%.
In the case of `Clc1cccc(-c2cc3ccccc3s2)c1`, the values for the Activity in assay [1] and in assay [2] were 95% and 96%, respectively.
As for `CN1CCN(c2csc3ccccc23)CC1`, the values for the Activity in assay [1] and in assay [2] were 107% and 97%, respectively.
Take `[O-][s+]1cc(N2CCOCC2)c2ccccc21` (stereo unspecified): the values for the Activity in assay [1] and in assay [2] were 97% and 111%, respectively.
The like results for `CN(C)c1cccc(-c2sc3ccccc3c2CN)c1` were, in that order, 134% and 84%.
For `O=Cc1c(-c2cccnc2)sc2ccccc12`, the Activity in assay [1] was 119%; in assay [2], 93%.
The like results for `COc1csc2ccccc12` were, in that order, 90% and 93%.
The like results for `[O-][s+]1cc(Oc2ccc(Cl)cc2)c2ccccc21` (stereo unspecified) were, in that order, 122% and 103%.
For `N#Cc1cc2ccccc2s1` the same measures were 103% and 105%.
Consider `O=[N+]([O-])c1cc(Cl)ccc1-c1cc2ccccc2s1`, for which the Activity in assay [1] amounted to 107%; in assay [2] it was 93%.
For `Oc1ccccc1N1CCN(c2csc3ccccc23)CC1` the same measures were 49% and 109%.
For `FC(F)(F)COc1cc2ccccc2s1` the same measures were 116% and 100%.
The like results for `N#Cc1ccccc1-c1sc2ccccc2c1Oc1ccc(F)cc1` were, in that order, 66% and 85%.
Turning to `c1ccc2c(N3CCOCC3)csc2c1`, the Activity in assay [1] amounted to 108%; in assay [2], 99%.
The like results for `COc1ccc(-c2sc3ccccc3c2N2CCCCC2)cc1` were, in that order, 106% and 91%.
For `N#Cc1ccccc1-c1sc2ccccc2c1Oc1ccccc1` the same measures were 110% and 91%.
For `O=C(c1ccccc1)c1csc2ccccc12` the same measures were 43% and 80%.
Regarding `N#Cc1c(-c2ccc(C(F)(F)F)cc2)sc2ccccc12`, the results for the Activity in assay [1] and in assay [2] were 96% and 97%, respectively.
Turning to `[O-][s+]1cc(Br)c2ccccc21` (stereo unspecified), the results for the Activity in assay [1] and in assay [2] were 105% and 100%, respectively.
On to `O=Cc1c(-c2ccccc2)sc2ccccc12`, for which the Activity in assay [1] turned out to be 41%; in assay [2], 77%.
For `O=[N+]([O-])c1ccccc1-c1sc2ccccc2c1-c1ccccc1[N+](=O)[O-]` the same measures were 108% and 88%.
The like results for `CN(C)c1ccc(-c2sc3ccccc3c2C#N)cc1` were, in that order, 82% and 83%.
`COc1ccc(-c2sc3ccccc3c2OC)cc1`: the Activity in assay [1] was determined as 78%; in assay [2] it was 97%.
The like results for `[O-][s+]1cc(Oc2ccc(F)cc2)c2ccccc21` (stereo unspecified) were, in that order, 109% and 79%.
As to `Cc1ccc(-c2cc3ccccc3s2)c(N)c1`, the results for the Activity in assay [1] and in assay [2] were 107% and 93%, respectively.
For `COc1ccc(-c2sc3ccccc3c2Oc2ccccc2)cc1` the same measures were 105% and 94%.
With `COc1cc(Oc2csc3ccccc23)cc(OC)c1OC`, the Activity in assay [1] was 129%; in assay [2], 101%.
